Results on 26 molecules are retold here after ChEMBL document CHEMBL1773039, “Structure-Activity Study of Dihydrocinnamic Acids and Discovery of the Potent FFA1 (GPR40) Agonist TUG-469” (ACS Med Chem Lett, 2010).

Assay [1] addresses T1, Free fatty acid receptor 1 (Homo sapiens, UniProt O14842). The experiment in a line: Agonist activity at human FFA1 transfected in 1321N1 cells assessed as calcium mobilization by microplate assay. It is filed as functional, cell-based. In a few lines: (§1)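 Calcium mobilization in hFFA1-expressing cells was measured as full concentration-response curves and reported as pEC50. Efficacy is % of the response to 10 μM of the reference agonist.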
On the technique in general: Calcium assays in cells follow changes in intracellular calcium, usually with a dye or a luminescent sensor.

The target in assay [2] is Free fatty acid receptor 2 (Homo sapiens) (UniProt O15552). The experiment in a line: Agonist activity at human GPR43 in HEK293 cells.
Assay [3] deals with T2, Peroxisome proliferator-activated receptor gamma (Homo sapiens) (UniProt P37231).
T2 sequence (whole entry): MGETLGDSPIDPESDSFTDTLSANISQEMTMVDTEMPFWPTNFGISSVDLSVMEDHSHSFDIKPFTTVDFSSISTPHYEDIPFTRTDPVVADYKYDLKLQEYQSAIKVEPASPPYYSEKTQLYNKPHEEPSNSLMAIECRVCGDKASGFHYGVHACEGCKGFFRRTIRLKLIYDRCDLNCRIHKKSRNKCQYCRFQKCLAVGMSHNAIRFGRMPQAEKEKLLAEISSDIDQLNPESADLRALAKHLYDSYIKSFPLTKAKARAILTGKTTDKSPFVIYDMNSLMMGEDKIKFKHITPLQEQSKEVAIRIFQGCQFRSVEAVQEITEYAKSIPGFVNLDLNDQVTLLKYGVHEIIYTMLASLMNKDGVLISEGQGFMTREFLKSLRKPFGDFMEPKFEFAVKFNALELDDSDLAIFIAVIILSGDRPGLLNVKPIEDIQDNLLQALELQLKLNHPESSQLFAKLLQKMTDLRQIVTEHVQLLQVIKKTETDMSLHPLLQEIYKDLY
Kind of assay: Transactivation of human PPARgamma ligand binding domain transfected in mouse embryo fibroblasts assessed as renilla luciferase activity at 1 uM after 18 hrs by luminometry relative to 1 uM rosiglitazone.

Assay [4] addresses Free fatty acid receptor 3 (Homo sapiens) (UniProt O14843). The experiment in a line: Agonist activity at human GPR41 in HEK293 cells.
The species named for assay [5] is Homo sapiens. The experiment in a line: Selectivity for human FFA1 over human PPARgamma.
For assay [6], the target named is T1, Free fatty acid receptor 1. Kind of assay: Agonist activity at human FFA1 transfected in 1321N1 cells assessed as calcium mobilization by microplate assay relative to 10 uM TUG-20. The format is functional, cell-based. In a few lines: as §1
Assay [7] deals with T2, Peroxisome proliferator-activated receptor gamma (Homo sapiens). Kind of assay: Transactivation of human PPARgamma ligand binding domain transfected in mouse embryo fibroblasts at 100 uM after 18 hrs analyzed by photinus and renilla luciferase activity by luminometry relative to 1 uM rosiglitazone.

As a reminder, the EC50 is the concentration giving half of the maximal effect.

The structures appear in SMILES notation. Activity calls are given as the source filed them. The rule behind the calls is not given here.

T1 sequence (O14842 whole entry): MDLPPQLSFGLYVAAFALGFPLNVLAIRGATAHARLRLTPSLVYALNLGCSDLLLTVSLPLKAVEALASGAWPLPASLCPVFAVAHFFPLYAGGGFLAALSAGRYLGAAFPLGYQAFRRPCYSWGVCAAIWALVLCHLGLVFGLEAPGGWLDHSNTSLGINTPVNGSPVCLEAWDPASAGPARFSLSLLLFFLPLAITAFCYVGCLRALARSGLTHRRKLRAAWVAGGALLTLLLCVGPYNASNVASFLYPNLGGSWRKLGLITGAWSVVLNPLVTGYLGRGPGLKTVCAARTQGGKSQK
Chain of Free fatty acid receptor 2 (Homo sapiens) (O15552 whole entry, looked up): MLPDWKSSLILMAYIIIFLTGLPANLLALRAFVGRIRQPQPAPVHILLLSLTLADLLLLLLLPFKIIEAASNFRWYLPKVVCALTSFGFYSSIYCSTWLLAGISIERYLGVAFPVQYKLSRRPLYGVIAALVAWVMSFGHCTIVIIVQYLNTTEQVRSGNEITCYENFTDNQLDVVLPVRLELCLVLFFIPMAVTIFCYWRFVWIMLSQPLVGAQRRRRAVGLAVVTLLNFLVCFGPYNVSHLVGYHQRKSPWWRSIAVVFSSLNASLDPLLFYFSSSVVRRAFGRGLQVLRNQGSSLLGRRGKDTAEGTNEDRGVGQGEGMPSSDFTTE
Chain of Free fatty acid receptor 3 (Homo sapiens) (O14843 whole entry, looked up): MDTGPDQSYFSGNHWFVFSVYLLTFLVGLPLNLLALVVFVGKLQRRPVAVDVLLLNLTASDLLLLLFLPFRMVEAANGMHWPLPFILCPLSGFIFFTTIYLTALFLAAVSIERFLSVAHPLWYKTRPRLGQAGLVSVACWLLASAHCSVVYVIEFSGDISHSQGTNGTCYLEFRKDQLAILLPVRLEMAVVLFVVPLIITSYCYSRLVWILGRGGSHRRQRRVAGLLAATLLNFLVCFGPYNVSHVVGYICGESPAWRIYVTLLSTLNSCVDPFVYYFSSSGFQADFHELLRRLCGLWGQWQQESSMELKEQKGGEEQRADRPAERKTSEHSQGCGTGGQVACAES

Consider `N#Cc1cccc(COc2ccc(CCC(=O)O)cc2)c1`, for which the concentration for a half-maximal effect (EC50) in assay [1] is 525 nM. In addition, the outcome in assay [2], in assay [3] and in assay [4] was inactive. In assay [5], the fold change (FC) was above 100. Moreover, in assay [6], the Efficacy amounted to 102%.

For the molecule `O=C(O)CCc1ccc(NCc2cccc(C(F)(F)F)c2)cc1`, the EC50 in assay [1] is 186 nM. Also, the result in assay [2], in assay [3] and in assay [4] was inactive. Further, in assay [5], the fold change (FC) is above 100. Besides, in assay [6], the Efficacy worked out at 102%.

On to `O=C(O)CCc1ccc(CNc2ccccc2)cc1`, for which, in assay [1], the EC50 is 21400 nM. For the same molecule, the outcome in assay [2], in assay [3], in assay [4] and in assay [7] was inactive. In addition, the fold change (FC) in assay [5] is above 100. In addition, the Efficacy in assay [6] turned out to be 101%.

Consider `O=C(O)CCc1ccc(NCc2ccccc2)cc1`, for which the half-maximal effective concentration (EC50) in assay [1] is 759 nM. Moreover, the result in assay [2], in assay [3] and in assay [4] was inactive. The molecule also registered an Activity in assay [7] of 7%. Further, in assay [5], the fold change (FC) was above 100. Besides, in assay [6], the Efficacy was 89%.

`O=C(O)CCc1ccc(C#Cc2ccccc2)cc1`: in assay [1], the EC50 is 200 nM. Also, the outcome in assay [2], in assay [3] and in assay [4] was inactive. Besides, the fold change (FC) in assay [5] was above 100. Moreover, the Efficacy in assay [6] is 108%.

As to `O=C(O)CCc1ccc(OCc2cccc(C(F)(F)F)c2)cc1`, the EC50 in assay [1] was 83.2 nM. The result in assay [2], in assay [3] and in assay [4] was inactive. Moreover, the fold change (FC) in assay [5] is above 100. Further, in assay [6], the Efficacy was 103%.

With `O=C(O)CCc1ccc(OCc2cccc(-c3ccccc3)c2)cc1`, in assay [1], the EC50 was 135 nM. In addition, the outcome in assay [2], in assay [3] and in assay [4] was inactive. In assay [7], this molecule yielded an Activity of 25%. In assay [5], this molecule returned a fold change (FC) above 100. Besides, the Efficacy in assay [6] was found to be 105%.

Turning to `COc1ccccc1-c1cccc(CNc2ccc(CCC(=O)O)cc2)c1`, the 50% effective concentration (EC50) in assay [1] was 69.2 nM. For the same molecule, the result in assay [2], in assay [3] and in assay [4] was inactive. In assay [7], this molecule came in with an Activity of 51%. This molecule displayed a fold change (FC) in assay [5] above 100. Also, in assay [6], the Efficacy was found to be 109%.

As for `O=C(O)CCc1ccc(NCc2ccc(Oc3ccccc3)cc2)cc1`, the concentration giving a half-maximal response (EC50) in assay [1] is 182 nM. Besides, the result in assay [2], in assay [3] and in assay [4] was inactive. Moreover, the Activity in assay [7] stood at 34%. In assay [5], this molecule registered a fold change (FC) above 100. For the same molecule, in assay [6], the Efficacy turned out to be 100%.

`Cc1cc(Oc2ncc(C(F)(F)F)cc2Cl)ccc1CC1SC(=O)NC1=O` (stereo unspecified): the EC50 in assay [1] was 178 nM. In assay [6], the Efficacy is 103%.

With `Cc1ccc(-c2cccc(COc3ccc(CCC(=O)O)cc3)c2)cc1`, the EC50 in assay [1] is 490 nM. Also, the outcome in assay [2], in assay [3] and in assay [4] was inactive. The same molecule had an Activity in assay [7] of 15%. The same molecule gave a fold change (FC) in assay [5] above 100. Besides, in assay [6], the Efficacy stood at 86%.

With `O=C(O)CCc1ccc(OCc2cccc(Br)c2)cc1`, the EC50 in assay [1] was 89.1 nM. Moreover, the result in assay [2], in assay [3] and in assay [4] was inactive. The molecule further registered an Activity in assay [7] of 19%. In assay [5], this molecule came in with a fold change (FC) above 100. In assay [6], the Efficacy was 99%.

Consider `O=C(O)CCc1ccc(NCc2cccc(Br)c2)cc1`, for which the EC50 in assay [1] is 174 nM. The outcome in assay [2], in assay [3] and in assay [4] was inactive. In assay [7], this molecule gave an Activity of 27%. The molecule further gave a fold change (FC) in assay [5] above 100. Also, the Efficacy in assay [6] worked out at 110%.

For `O=C(O)CCc1ccc(NCc2ccc(-c3ccccc3)cc2)cc1`, the EC50 in assay [1] is 417 nM. The outcome in assay [2], in assay [3] and in assay [4] was inactive. The Activity in assay [7] was 23%. In assay [5], this molecule registered a fold change (FC) above 100. In addition, the Efficacy in assay [6] is 92%.

`O=C(O)CCc1ccc(OCc2ccccc2-c2ccccc2)cc1`: the result in assay [2], in assay [3] and in assay [4] was inactive. In addition, the fold change (FC) in assay [5] was above 100.

For the molecule `O=C(O)CCc1ccc(CCc2ccccc2)cc1`, the EC50 in assay [1] was 3630 nM. The result in assay [2], in assay [3] and in assay [4] was inactive. The same molecule came in with a fold change (FC) in assay [5] above 100. Besides, the Efficacy in assay [6] is 116%.

On to `COc1ccccc1-c1cccc(COc2ccc(CCC(=O)O)cc2)c1`, for which, in assay [1], the concentration for a half-maximal effect (EC50) was 120 nM. The outcome in assay [2], in assay [3] and in assay [4] was inactive. Also, in assay [7], the Activity came to 37%. In assay [5], this molecule yielded a fold change (FC) above 100. Also, in assay [6], the Efficacy was determined as 105%.

Take `O=C(O)CCc1ccc(OCc2ccccc2Br)cc1`: the EC50 in assay [1] was 447 nM. The outcome in assay [2], in assay [3] and in assay [4] was inactive. In assay [5], this molecule gave a fold change (FC) above 100. The Efficacy in assay [6] was 99%.

On to `O=C(O)CCc1ccc2oc(-c3ccccc3)cc2c1`, for which the EC50 in assay [1] was 2450 nM. In addition, the outcome in assay [2], in assay [3], in assay [4] and in assay [7] was inactive. In assay [5], this molecule came in with a fold change (FC) above 100. Further, the Efficacy in assay [6] was 92%.

For the molecule `Cc1ccc(-c2cccc(CNc3ccc(CCC(=O)O)cc3)c2)cc1`, in assay [1], the EC50 is 126 nM. The outcome in assay [2], in assay [3] and in assay [4] was inactive. This molecule came in with an Activity in assay [7] of 31%. Further, the fold change (FC) in assay [5] was above 100. In assay [6], the Efficacy was found to be 92%.

Take `O=C(O)CCc1ccc(OCc2cccc(Oc3ccccc3)c2)cc1`: the EC50 in assay [1] was 57.5 nM. For the same molecule, the result in assay [2], in assay [3] and in assay [4] was inactive. For the same molecule, in assay [7], the Activity worked out at 51%. For the same molecule, in assay [5], the fold change (FC) is above 100. Besides, the Efficacy in assay [6] was determined as 98%.

On to `O=C(O)CCc1ccc(OCc2ccccc2)c(I)c1`, for which the EC50 in assay [1] was 12600 nM. The result in assay [2], in assay [3] and in assay [4] was inactive. The same molecule had an Activity in assay [7] of 42%. For the same molecule, the fold change (FC) in assay [5] is above 100. Further, the Efficacy in assay [6] was 81%.

In the case of `O=C(O)CCc1ccc(OCc2ccc(Br)cc2)cc1`, the EC50 in assay [1] was 550 nM. Further, the outcome in assay [2], in assay [3] and in assay [4] was inactive. In addition, the fold change (FC) in assay [5] was above 100. Further, in assay [6], the Efficacy came to 98%.

Regarding `O=C(O)CCc1ccc(COc2ccccc2)cc1`, the EC50 in assay [1] was 6310 nM. In addition, the outcome in assay [2], in assay [3], in assay [4] and in assay [7] was inactive. In addition, the fold change (FC) in assay [5] was above 100. The Efficacy in assay [6] came out at 88%.

Turning to `O=C(O)CCc1ccc(NCc2cccc(-c3ccccc3)c2)cc1`, the concentration for a half-maximal effect (EC50) in assay [1] was 53.7 nM. Further, the outcome in assay [2], in assay [3] and in assay [4] was inactive. Also, the Activity in assay [7] came to 33%. The fold change (FC) in assay [5] was above 100. The Efficacy in assay [6] was 101%.

In the case of `CC(Oc1ccc(CCC(=O)O)cc1)c1ccccc1` (stereo unspecified), the EC50 in assay [1] is 3310 nM. Moreover, the outcome in assay [2], in assay [3] and in assay [4] was inactive. Further, the fold change (FC) in assay [5] is above 100. In addition, the Efficacy in assay [6] amounted to 106%.
